Measurements collected from several papers.
HDAC8: Histone deacetylase 8 (HDAC8, Homo sapiens, UniProt Q9BY41)
BRD4 BD1: Bromodomain-containing protein 4, BD1 (BRD4, Homo sapiens, UniProt O60885)
murD: UDP-N-acetylmuramoylalanine--D-glutamate ligase (murD, Escherichia coli K-12, UniProt P14900)
KAT2B: Histone acetyltransferase KAT2B (KAT2B, Homo sapiens, UniProt Q92831)

| Structure (SMILES) | target | test | conditions | measurement | result |
| --- | --- | --- | --- | --- | --- |
| CC[C@H](CC[C@@H](C)[C@H]1CC[C@H]2[C@@H]3CC=C4C[C@@H](O[C@@H]5O[C@H](CO)[C@@H](O)[C@H](O)[C@H]5O)CC[C@]4(C)[C@H]3CC[C@]12C)C(C)C | HDAC8 | enzyme activity, inhibitor | 10 µM | inhibition | -8.57% |
| Cn1nnc2ccc(NC(=O)c3cccc(C(=O)O)c3)cc21 | BRD4 BD1 | thermal stability, DSF | 100 µM | ΔTm | 2.8 °C |
| O=C(Nc1ccc(C=NNS(=O)(=O)c2ccc3ccccc3c2)cc1)c1cc([N+](=O)[O-])cc([N+](=O)[O-])c1 | murD | enzyme activity, inhibitor, absorbance | 100 µM | remaining activity | 78% |
| C[S+]([O-])c1ccc(-c2nc(-c3ccncc3)c(-c3ccc(F)cc3)[nH]2)cc1 (centres unmarked) | Tyrosine-protein kinase BAZ1B (BAZ1B, Homo sapiens, UniProt Q9UIG0) | thermal stability, DSF | 10 µM | ΔTm | 0.29 °C |
| CCCOc1ccc(OC)c(F)c1C(=O)c1ccc(C(=O)N[C@@H]2CNC[C@H]2NC(=O)c2ccc3[nH]ncc3c2)cc1 | cGMP-dependent protein kinase 1 (PRKG1, Homo sapiens, UniProt Q13976) | enzyme activity, inhibitor | 50 nM | remaining activity | 22% |
| CC(C)[C@@H]1NC(=O)[C@@H]2CCCN2C(=O)[C@H](Cc2ccccc2)NC(=O)CSC[C@@H](C(=O)N[C@@H](Cc2ccc(O)cc2)C(N)=O)NC(=O)[C@H](Cc2c[nH]c3ccccc23)NC(=O)[C@H](CCCCN)NC(=O)[C@H](Cc2ccccc2)N(C)C(=O)[C@H](Cc2ccccc2)NC1=O | BRD4 BD1 | thermal stability, DSF | 50 µM | ΔTm | -0.52 °C |
| Cc1cnc(Nc2ccc(OCCN3CCCC3)cc2)nc1Nc1cccc(S(=O)(=O)NC(C)(C)C)c1 | Bromodomain-containing protein 4, BD2 (BRD4, Homo sapiens, UniProt O60885) | thermal stability, DSF | 10 µM | ΔTm | 3.11 °C |
| O=C(Cc1ccc2c(c1)OCO2)Oc1ccccc1C=NNS(=O)(=O)c1ccc2ccccc2c1 | murD | enzyme activity, inhibitor, absorbance | 100 µM | remaining activity | 49% |
| Nc1ncnc2occ(-c3ccc(NC(=O)Nc4cc(C(F)(F)F)ccc4F)cc3)c12 | Mitogen-activated protein kinase kinase kinase 4 (MAP3K4, Homo sapiens, UniProt Q9Y6R4) | cell-free assay, inhibitor | 20 µM | remaining signal | 1.6% |
| Oc1ccc(-c2nc(-c3ccncc3)c(-c3ccc(F)cc3)[nH]2)cc1 | BRD4 BD1 | thermal stability, DSF | 10 µM | ΔTm | 0.55 °C |
| N#Cc1ccc(COc2ccccc2C=NNS(=O)(=O)Cc2ccccc2F)cc1 | murD | enzyme activity, inhibitor, absorbance | 100 µM | remaining activity | 39% |
| Cc1cc2c(cc1N1C(=O)c3cccc4c(Cl)ccc(c34)C1=O)n(C)c(=O)n2C | KAT2B | thermal stability, DSF | 10 µM | ΔTm | 0.5 °C |
| O=[N+]([O-])c1cccc(S(=O)(=O)Oc2ccccc2C=NNS(=O)(=O)c2ccc3ccccc3c2)c1 | murD | enzyme activity, inhibitor, absorbance | 50 µM | remaining activity | 70% |
| Cc1ccc(C(=O)Nc2ccc(CN3CCN(C)CC3)c(C(F)(F)F)c2)cc1C#Cc1cnc2cccnn12 | Cyclin-dependent kinase 11B (CDK11B, Homo sapiens, UniProt P21127) | enzyme activity | 23.5 nM | remaining activity | 79% |
| N#Cc1ccc(COc2ccccc2C=NNS(=O)(=O)c2ccccc2[N+](=O)[O-])cc1 | murD | enzyme activity, inhibitor, absorbance | 100 µM | remaining activity | 86% |
| NS(=O)(=O)c1ccc(Nc2nc(-c3ccc(F)cc3)c3ccccc3n2)cc1 | KAT2B | binding, competition with immobilised ligand | 1 µM | remaining binding | 80% |
| Nc1ncnc2c1ncn2[C@@H]1O[C@H](CO)[C@@H](O)[C@H]1O | HDAC8 | enzyme activity, inhibitor | 10 µM | inhibition | -15.9% |
